ChEMBL document CHEMBL3808283, “Biological Characterization and in Vivo Assessment of the Activity of a New Synthetic Macrocyclic Antifungal Compound” (J Med Chem, 2016)
In brackets after ≈: the same amount, converted by molar mass. Activity calls are given as the source filed them. The rule behind the calls is not given here.

Key:
[1] = tested on: Candida tropicalis; experiment: Antifungal activity against Candida tropicalis 86E measured at 72 hrs by broth dilution assay; assay type: functional
How it was run: (§1)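 EUCAST broth microdilution, including the update for non-fermenting yeasts (Cryptococcus, Geotrichum), on clinical and reference yeast isolates. Incubated at 37 °C and read at 24, 48 and 72 h. MIC taken as the lowest concentration with no visible growth. For Cryptococcus and Geotrichum, MICs were read only once growth was visible in the control row.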

[2] = tested on: Candida albicans; experiment: Upregulation of orf19.7336 gene expression in Candida albicans SC5314 at 3 uM after 45 mins by microarray method relative to control; assay type: functional
How it was run: (§2)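 Log-phase cultures in liquid YEPD were exposed to 3 µM compound (final) for 15 or 45 min, with untreated controls sampled at the same times, in three biological replicates. Total RNA was extracted by glass-bead/phenol-chloroform disruption and integrity-checked. One-color Cy3-labelled cRNA (600 ng) was hybridized for 17 h at 65 °C to 8 × 15K arrays, and fold change was taken versus control.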

[3] = tested on: Candida albicans; experiment: Upregulation of orf19.4531 gene expression in Candida albicans SC5314 at 3 uM after 45 mins by microarray method relative to control; assay type: functional; how it was run: as §2
[4] = tested on: Candida parapsilosis; experiment: Fungistatic activity against Candida parapsilosis 81E at 20 uM after 24 to 48 hrs by time kill assay; assay type: functional, organism-based
How it was run: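 EUCAST broth microdilution at 37 °C. From wells at MIC, 2×, 4× and 8× MIC, 10 µL aliquots were taken, serially 10-fold diluted in saline and plated on Sabouraud dextrose agar. Plates were incubated at 37 °C for 24/48 h, and 48 h for Cryptococcus and Geotrichum. Done in duplicate, detection limit 10 CFU/mL. A drop of at least 3 Log10 CFU/mL from the initial inoculum in 24 h counts as fungicidal; a smaller drop counts as fungistatic.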

[5] = tested on: Pichia kudriavzevii; experiment: Antifungal activity against Candida krusei ATCC 14243 measured at 72 hrs by broth dilution assay; assay type: functional; settings: ATCC 14243, 72 h; how it was run: as §1
[6] = tested on: Candida albicans; experiment: Upregulation of RTA2 gene expression in Candida albicans SC5314 at 3 uM after 15 mins by microarray method relative to control; assay type: functional
How it was run: (§3)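 Log-phase C. albicans SC5314 in liquid YEPD exposed to 3 µM final for 15 or 45 min; untreated controls taken at the same time points. Three biological replicates. RNA extracted by glass-bead/phenol-chloroform method and integrity checked. One-color Cy3-labeled cRNA (600 ng) hybridized 17 h at 65 °C to 8 × 15K arrays. Expression expressed as fold change versus control.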

[7] = tested on: Candida parapsilosis; experiment: Ratio of MIC at 24 hrs to MIC at 48 hrs for Candida parapsilosis 64E; assay type: functional
How it was run: (§4)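 MICs by EUCAST broth microdilution, with the update for non-fermenting yeasts, incubated at 37 °C. Read at 24, 48 and 72 h as the lowest concentration preventing visible growth.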

[8] = tested on: Candida albicans; experiment: Antifungal activity against Candida albicans 15T up to 96 hrs by broth dilution assay; assay type: functional, organism-based
[9] = tested on: Candida tropicalis; experiment: Antifungal activity against Candida tropicalis 86E measured at 48 hrs by broth dilution assay; assay type: functional; how it was run: as §1
[10] = tested on: Candida albicans; experiment: Upregulation of orf19.4531 gene expression in Candida albicans SC5314 at 3 uM after 15 mins by microarray method relative to control; assay type: functional; how it was run: as §2
[11] = tested on: Candida albicans; experiment: Upregulation of orf19.3089 gene expression in Candida albicans SC5314 at 3 uM after 15 mins by microarray method relative to control; assay type: functional; how it was run: as §2
[12] = tested on: Cryptococcus neoformans; experiment: Antifungal activity against Cryptococcus neoformans up to 96 hrs by broth dilution assay; assay type: functional, organism-based
[13] = tested on: Magnusiomyces capitatus; experiment: Antifungal activity against Geotrichum capitatum measured at 48 hrs by broth dilution assay; assay type: functional; how it was run: as §1
[14] = tested on: Candida albicans; experiment: Upregulation of orf19.6873.1 gene expression in Candida albicans SC5314 at 3 uM after 15 mins by microarray method relative to control; assay type: functional; how it was run: as §2
[15] = tested on: Candida parapsilosis; experiment: Antifungal activity against Candida parapsilosis ATCC 34136 measured at 72 hrs by broth dilution assay; assay type: functional; settings: Lodderomyces parapsilosis, ATCC 34136, 72 h; how it was run: as §1
[16] = tested on: Candida albicans; experiment: Upregulation of FCR1 gene expression in Candida albicans SC5314 at 3 uM after 45 mins by microarray method relative to control; assay type: functional; how it was run: as §3
[17] = tested on: Candida parapsilosis; experiment: Ratio of MIC at 24 hrs to MIC at 48 hrs for Candida parapsilosis ATCC 34136; assay type: functional; how it was run: as §4
[18] = tested on: Candida albicans; experiment: Upregulation of LCB4 gene expression in Candida albicans SC5314 at 3 uM after 15 mins by microarray method relative to control; assay type: functional; how it was run: as §3
[19] = tested on: Nakaseomyces glabratus; experiment: Antifungal activity against Candida glabrata 70 measured at 24 hrs by broth dilution assay; assay type: functional; settings: Nakaseomyces glabratus, 70, 24 h; how it was run: as §1
[20] = tested on: Magnusiomyces capitatus; experiment: Antifungal activity against Geotrichum capitatum measured at 24 hrs by broth dilution assay; assay type: functional; how it was run: as §1
[21] = tested on: Candida parapsilosis; experiment: Ratio of MIC at 24 hrs to MIC at 48 hrs for Candida parapsilosis 81E; assay type: functional; how it was run: as §4
[22] = tested on: Candida albicans; experiment: Upregulation of CDR2 gene expression in Candida albicans SC5314 at 3 uM after 45 mins by microarray method relative to control; assay type: functional; how it was run: as §3
[23] = tested on: Pichia kudriavzevii; experiment: Ratio of MIC at 24 hrs to MIC at 48 hrs for Candida krusei ATCC 14243; assay type: functional; how it was run: as §4

Structure (SMILES): C/C=C/CNC(=N)NCCCCCCCCN1CCCCCCCCNC(=N)NC1=O
- MIC [1]: 5 µM (≈ 2.18 µg/mL)
- fold change (FC) [2]: 3.49
- fold change (FC) [3]: 21.54
- Activity [4]: Active
- MIC [5]: 80 µM (≈ 34.9 µg/mL)
- fold change (FC) [6]: 3.07
- Ratio [7]: 2
- Activity [8]: Active
- MIC [9]: 5 µM (≈ 2.18 µg/mL)
- fold change (FC) [10]: 17.22
- fold change (FC) [11]: 2.39
- Activity [12]: Active
- MIC [13]: 10 µM (≈ 4.36 µg/mL)
- fold change (FC) [14]: 2.16
- MIC [15]: 80 µM (≈ 34.9 µg/mL)
- fold change (FC) [16]: 5.88
- Ratio [17]: 8
- fold change (FC) [18]: 2.04
- MIC [19]: > 80 µM
- Activity [20]: Active
- Ratio [21]: 2
- fold change (FC) [22]: 134.38
- Ratio [23]: 8
